The list is not random: actives were taken first. Their share in the collection is about 3%.
MEKK3 PB1 HTS = MEKK3-MEK5 PB1 interaction, increase or decrease. Q99759. bead-based flow cytometry, Alexa488-MEK5 binding to MEKK3; actives lie on both sides; 0 = blocked by unlabeled MEK5, 100 = vehicle. binding response (% of control), % at 10 µM. 290,000 compounds, 1.4% hits;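 active = binding response more than 3 SD above or below the average of its plate-row segment, actives on both sides; inconclusive = wells at one plate position flagged as instrument error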;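 also: Alexa488 bead fluorescence after subtracting the streptavidin-only scavenger bead signal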
Target sequence (Q99759 whole entry, looked up): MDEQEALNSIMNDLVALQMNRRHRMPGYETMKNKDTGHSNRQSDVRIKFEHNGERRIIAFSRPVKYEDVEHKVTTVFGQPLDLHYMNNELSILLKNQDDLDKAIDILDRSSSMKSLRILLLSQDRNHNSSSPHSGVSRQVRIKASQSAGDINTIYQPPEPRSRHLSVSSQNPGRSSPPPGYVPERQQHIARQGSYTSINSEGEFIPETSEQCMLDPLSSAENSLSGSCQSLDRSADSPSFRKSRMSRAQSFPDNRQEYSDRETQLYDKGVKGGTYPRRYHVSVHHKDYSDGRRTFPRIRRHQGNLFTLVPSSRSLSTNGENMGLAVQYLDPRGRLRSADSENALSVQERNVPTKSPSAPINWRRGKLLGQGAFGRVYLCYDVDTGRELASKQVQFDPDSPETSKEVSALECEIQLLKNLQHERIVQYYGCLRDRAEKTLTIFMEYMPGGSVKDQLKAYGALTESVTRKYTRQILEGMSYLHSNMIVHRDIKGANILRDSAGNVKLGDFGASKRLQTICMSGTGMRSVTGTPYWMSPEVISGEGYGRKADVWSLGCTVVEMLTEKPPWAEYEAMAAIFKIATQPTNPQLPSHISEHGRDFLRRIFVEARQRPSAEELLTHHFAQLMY
UCH37 DUB inh = blocks the human deubiquitinase UCH37; Q9Y5K5; purified proteasome/UCH37, Ub-AMC cleavage fluorescence; inhibition, % (no concentration beside the values); 330,000 compounds, 0.33% hits;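 active = mean inhibition over replicate wells above about 20%, limit read from the data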;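 also: 0% = compound-free wells with enzyme and 100% = wells lacking proteasome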
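Material: human UCH37 enzyme supplied as purified proteasome complex / Amount: 0.15 nM proteasome as dispensed / Buffer or medium: pH 7.4 Tris-HCl (50 mM) with ovalbumin, ATP-MgCl2, DTT / Times: preincubation 30 min, reaction 25 min, room temperature / Technique: AMC fluorescence from Ub-AMC cleavage, excitation 355 nm, emission 460 nm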
MEKK2 mut-MEK5 = signal of MEK5 binding to mutant human MEKK2 PB1 domain | bead flow cytometry, Alexa488-MEK5 binding to MEKK2 mutant | percent response, % at 10 µM | 290,000 compounds, 0.35% hits | AID 1530; in the data active = percent response above about 24%, passing the limit was not always enough
UBC13 polyUb = blocks human UBC13 polyubiquitin chain formation; P61088; TR-FRET; inhibition, % at 20 µM; 330,000 compounds, 0.47% hits; AID 485273; in the data active = inhibition above about 45%, passing the limit was not always enough; inconclusive = no clear call, values can overlap the other calls
Apaf-1 inh = blocks human Apaf-1 apoptosome activity. O14727. reconstituted apoptosome caspase-3 activity, DEVD-Rh110 fluorescence. inhibition, % at 20 µM. 330,000 compounds, 0.71% hits. AID 489030; active = inhibition of at least 40% at 20 µM;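 also: plate controls were DMSO wells for no effect and DEVD-CHO caspase inhibitor wells for full effect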
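Assay system: Apoptosome proteins | Medium: pH 7.5 Hepes buffer with CHAPS, BSA, DTT | Also added: Cytochrome c and DEVD-Rh110 substrate | Times: 30 min plus 50 min, RT | Detection: Rhodamine 110 fluorescence at Ex 480/Em 540 nm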
MEKK2wt PB1 HTS = raises or lowers MEK5 binding to wildtype human MEKK2 PB1 domain; Q9Y2U5; bead flow cytometry, Alexa488-MEK5 binding to MEKK2 WT; actives lie on both sides; binding response (% of control), % at 10 µM; 290,000 compounds, 1.1% hits; AID 1531; in the data active = binding response below about 67% or above about 130%; inconclusive = no clear call, values can overlap the other calls; inactive = in between
Apaf-1 inh conf = confirmation of Apaf-1 inhibitors; AID 504614; reconstituted apoptosome, caspase-3 DEVD-Rh110 fluorescence; 1,800 compounds, 25% hits; shares compounds with Apaf-1 inh; inhibition, % at 20 µM;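 active = mean inhibition of at least 40% at 20 µM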;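 also: plate controls were DMSO wells for no effect and DEVD-CHO caspase inhibitor control wells for full effect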
Rh110 quench = Rh110 signal interference in Apaf-1 inhibitor counter-screen; shares compounds with Apaf-1 inh; Rh110 fluorescence interference, quenched caspase reaction; activation (fluorescence interference), % at 20 µM; 1,800 tested, under 10 active;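 active = signal rise of 40% or more at 20 µM, treated as a fluorescence artifact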
Apaf1 inh interf = shows fluorescence interference in the Apaf-1 inhibitor assay format | shares compounds with Apaf-1 inh | fluorescence interference counterscreen, Apaf-1 assay format | IC50, µM | 460 tested, under 10 active; call rule not given here
* = called active by the depositor; i = inactive; ? = inconclusive; . = not tested or not shown.

SMILES	MEKK3 PB1 HTS	UCH37 DUB inh	MEKK2 mut-MEK5	UBC13 polyUb	Apaf-1 inh	MEKK2wt PB1 HTS	Apaf-1 inh conf	Rh110 quench	others
COc1cccc2[nH]c3c(N4CCC(C)CC4)ncnc3c12	90.0	-59.2	-7.0	-3.6	-5.7	104.0	.	.
CCc1ccc(Nc2nc3ccccc3c(=O)s2)cc1	99.0	1.9	-1.0	26.3	8.2	102.0	.	.
CN1CCN(S(=O)(=O)c2cccc(C(=O)Oc3ccc(C(C)(C)C)cc3)c2)CC1	.	1.3	.	5.2	40.0	.	14.9	5.8
c1ccc(-c2cn3nc4c(nc3n2)CCCC4)cc1	92.0	i	-4.0	-20.5	57.3*	95.0	27.1	4.1
CNC[C@H](CC1CCCCC1)NC[C@H](CO)NCC1(c2ccccc2)CC1	103.0	1.2	-1.0	19.7	4.7	114.0	.	.
O=c1[nH]c(N2CCOCC2)cc2ccccc12	97.0	-107.6	0.0	-6.0	92.5*	99.0	74.0*	1.9	Apaf1 inh interf=>100
Oc1c(Cl)cc(Cl)c2c1NCCC2	.	.	.	-15.2	46.6*	.	26.6	-1.6
c1ccc(Cn2nnc3c(NCC4CCCO4)nc(C4CC4)nc32)cc1 (stereo not given)	94.0	3.1	-13.0	-5.2	15.2	92.0	.	.
Cc1cc(C)c(C(N)=O)c(Nc2cccc3ccccc23)n1	115.0	3.9	4.0	-93.7	96.2*	110.0	12.0	3.3
Cc1ccc(C(=O)NC(=S)Nc2cccc3nsnc23)cc1	97.0	-3.9	-8.0	6.1	58.9*	?	15.6	22.1
O=c1oc2c3c(nn2c2ccccc12)CCCC3	101.0	-18.8	4.0	-1.4	4.2	99.0	.	.
Cc1nn(CCc2nn[nH]n2)c2nc(-c3ccc(C4CCCCC4)cc3)cc(C(F)(F)F)c12	112.0	-145.0	-10.0	-19.5	59.7*	85.0	31.6	13.1
Cc1ccc(-n2c(C)cc(C=NNC(=O)CC3(C)OCCO3)c2C)c(C)c1	.	-0.8	.	.	.	.	.	.
Cc1cc(C)cc(OCC(=O)Nc2ccc(N3CCCC3)cc2)c1	102.0	3.4	7.0	17.8	40.7*	109.0	20.9	7.5
CC(=O)Nc1ccc(NC2=C/C(=N/S(=O)(=O)c3cccs3)c3ccccc3C2=O)cc1	124.0	.	-1.0	-78.7	90.0*	105.0	94.4*	-4.8	Apaf1 inh interf=>100
CC1CN(C(=O)c2ccc(COc3ccccc3Cl)o2)CC(C)O1 (stereo not given)	91.0	2.7	-12.0	-3.1	15.5	90.0	.	.
Cc1cccc(NC(=O)Cn2c(O)c(N=NC(N)=S)c3ccccc32)c1	87.0	4.5	-4.0	10.2	-30.9	93.0	.	.
CCc1ccc(OCC(=O)N/N=C2\CC(=O)c3ccccc32)cc1	95.0	.	-6.0	-9.6	83.6*	93.0	54.1*	9.8	Apaf1 inh interf=>100
Cc1ccc(Oc2nnc(-c3ccc(C)cc3)c3ccccc23)cc1	122.0	1.3	-1.0	4.0	7.7	100.0	.	.
Cn1c(SCC(=O)N2CCN(S(=O)(=O)c3ccccc3)CC2)nc2ccccc21	109.0	1.3	6.0	-0.9	-7.4	108.0	.	.
Cc1ccc(S(=O)(=O)Nc2ccc3c(c2)CC(=O)N([C@H](C)CO)C[C@@H](C)[C@H](CN(C)Cc2ccc(-c4ccccc4)cc2)O3)cc1	.	1.9	.	12.2	41.0*	.	-2.0	7.2
CCCCNc1c(-c2ccc(OC)c(SC(C)CC)c2)nc2cc(C)ccn12 (stereo not given)	.	-86.0	.	36.9	48.9*	.	17.8	9.1
COC(=O)c1ccccc1-c1ccc(C(c2c(C)[nH][nH]c2=O)c2c(C)[nH][nH]c2=O)o1	88.0	3.5	-15.0	-44.5	79.2*	88.0	30.5	5.8
COc1ccc(C(c2c(C)[nH]n(-c3ccccc3)c2=O)c2c(C)[nH]n(-c3ccccc3)c2=O)cc1OC	99.0	18.3	-1.0	-22.1	97.4*	98.0	24.6	-4.2
Cc1cc(C)n2nc(SC(C)C(=O)N3CCOCC3)nc2n1 (stereo not given)	.	-2.5	.	-2.4	-7.2	.	.	.
SMILES	MEKK3 PB1 HTS	UCH37 DUB inh	MEKK2 mut-MEK5	UBC13 polyUb	Apaf-1 inh	MEKK2wt PB1 HTS	Apaf-1 inh conf	Rh110 quench	others
Cc1c(C(=O)N(CCc2ccccc2)Cc2ccccc2)cccc1[N+](=O)[O-]	100.0	0.8	5.0	12.2	41.3*	104.0	37.0	7.2
COCCN(C(=O)Cc1cccs1)C(C(=O)NCc1ccc(OC)cc1)c1ccc(C(C)C)cc1 (stereo not given)	98.0	2.8	-4.0	-8.2	12.3	98.0	.	.
COC(=O)c1nn(-c2ccc(OC)cc2)c(=O)cc1NN	103.0	15.3	-4.0	-36.6	42.2*	101.0	37.2	3.5
COc1ccc(C2=NN(C(=O)CSc3nc4ccccc4s3)C(c3ccc(F)cc3)C2)cc1 (stereo not given)	86.0	0.6	-2.0	-20.4	22.4	83.0	.	.
COC(CNC(=O)CCc1c(C)nc2c(c(C)nn2-c2ccc(C)cc2)c1C)OC	108.0	-60.2	6.0	12.5	3.2	108.0	.	.
COc1ccc(-c2cc(=O)[nH][nH]2)cc1OC	95.0	10.7	0.0	-21.6	76.7*	95.0	12.6	-5.7
O=C(Cn1nnc(-c2ccc(Cl)cc2)n1)NC1CCN(Cc2ccccc2)CC1	104.0	0.6	5.0	15.3	4.1	114.0	.	.
COc1ccc(OCCNc2c([N+](=O)[O-])c(=O)oc3ccccc23)cc1	105.0	4.4	-1.0	-9.2	73.3*	104.0	87.4*	-2.5	Apaf1 inh interf=>100
C[C@H](CO)N1C[C@H](C)[C@@H](CN(C)Cc2ccc(Cl)c(Cl)c2)Oc2c(NC(=O)CCC(F)(F)F)cccc2C1=O	.	2.7	.	7.0	46.1*	.	22.9	17.4
CCN1CCN(c2ccc(S(=O)(=O)N3CCCCC3)cc2NC(=O)/C=C/c2ccc(OC(F)F)cc2)CC1	.	1.9	.	14.8	51.9*	.	8.9	3.8
c1cc2c3c(cccc3c1)NC1(CCC3(CC1)Nc1cccc4cccc(c14)N3)N2	100.0	.	7.0	-35.8	40.1*	98.0	44.9*	8.0	Apaf1 inh interf=>100
CC(=O)N1CCN(C2=Nc3cccc4cccc2c34)CC1	86.0	-88.4	-5.0	-22.6	80.1*	95.0	5.9	-1.2
CCOC(=O)COc1ccc2ccccc2c1/C=C/[N+](=O)[O-]	103.0	6.6	-1.0	.	.	95.0	.	.
CSCC[C@H](NC(=O)C1CCC(CNC(=O)[C@@H]2CCCN2)CC1)C(=O)O (stereo not given in full)	.	3.1	.	.	.	.	.	.
COc1ccc(C(C)(C)C)cc1NC(=O)CNc1cccc2ccccc12	111.0	-108.4	1.0	-60.3	43.8*	106.0	28.8	7.0
CC(=O)N1c2ccc(S(=O)(=O)N3CCCC3C(=O)Nc3cccc(F)c3)cc2CC1C (stereo not given)	99.0	3.1	-1.0	0.9	-1.5	99.0	.	.
Cc1nn(CC(=O)NCCCN2CCN(Cc3ccccc3)CC2)c(=O)c2cc(-c3ccccc3)nn12	103.0	1.6	16.0	24.1	9.2	116.0	.	.
